Here are results for one compound from ChEMBL document CHEMBL3576866, “Discovery of a Cyclic Boronic Acid β-Lactamase Inhibitor (RPX7009) with Utility vs Class A Serine Carbapenemases” (J Med Chem, 2015).

The structures appear in SMILES notation. pIC50, pKi: −log10 of the molar value. Where only a bound is given, the exact number is not on record here.

For data set [1], the system named is Escherichia coli. The experiment in a line: Inhibition of Escherichia coli EC1008 CTX-M-3 assessed as cefepime MIC at 4 ug/ml by broth microdilution method. Put shortly: (§1)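 CLSI broth microdilution (M07-A9) against clinical strains expressing serine β-lactamases.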
For data set [2], the target named is Neutrophil elastase (Homo sapiens, UniProt P08246). The experiment in a line: Inhibition of neutrophil elastase (unknown origin) using MeOSuc-AAVP-AMC as substrate preincubated for 10 mins followed by substrate addition measured for 30 mins by spectrophotometric analysis. Put shortly: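 Purified commercial enzyme, mixed with inhibitor across a concentration range in 50 mM Tris-HCl pH 7.5, 1 M NaCl and held 10 min at 37 °C. MeOSuc-AAVP-AMC (30 μM) then added and fluorescence followed for 30 min. Rates expressed relative to untreated control. IC50 taken as the concentration giving 50% inhibition. AEBSF and leupeptin served as positive controls.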

In data set [3] the target is Beta-lactamase TEM (Enterobacter cloacae) (UniProt Q6W9J1). The data set is described as follows: Inhibition of Enterobacter cloacae ECL1058 TEM-1 assessed as biapenem MIC at 4 ug/ml by broth microdilution method.
In data set [4] the test system is Klebsiella pneumoniae. The data set is described as follows: Inhibition of Klebsiella pneumoniae KP1087 CTX-M-15 assessed as biapenem MIC at 4 ug/ml by broth microdilution method. For orientation: In broth dilution the organism is exposed to a series of concentrations in liquid medium.
In data set [5] the test system is Klebsiella pneumoniae. The experiment in a line: Inhibition of Klebsiella pneumoniae KP1082 KPC-2 assessed as imipenem MIC at 4 ug/ml by broth microdilution method.
Data set [6] relates to Klebsiella pneumoniae. The experiment in a line: Inhibition of Klebsiella pneumoniae KP1087 CTX-M-15 assessed as meropenem MIC at 4 ug/ml by broth microdilution method. An outline of the steps:
(§2)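 CLSI broth microdilution (M07-A9, 2012) MIC of the carbapenem against clinical serine carbapenemase-producing strain, tested alone and with the inhibitor held at a fixed 4 μg/mL.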

For data set [7], the system named is Klebsiella pneumoniae. The experiment in a line: Inhibition of Klebsiella pneumoniae KP1004 KPC-2 assessed as biapenem MIC at 4 ug/ml by broth microdilution method. An outline of the steps: as §2
Data set [8] in a line: Volume of distribution in rat at 100 mg/kg, iv administered as 0.5 hrs infusion by HPLC-MS method. The data set is classed as ADME, organism-based. Conditions: in vivo.
For data set [9], the target named is T1, Class A carbapenemase (Enterobacter cloacae) (UniProt A7WP95).
T1 sequence (whole entry): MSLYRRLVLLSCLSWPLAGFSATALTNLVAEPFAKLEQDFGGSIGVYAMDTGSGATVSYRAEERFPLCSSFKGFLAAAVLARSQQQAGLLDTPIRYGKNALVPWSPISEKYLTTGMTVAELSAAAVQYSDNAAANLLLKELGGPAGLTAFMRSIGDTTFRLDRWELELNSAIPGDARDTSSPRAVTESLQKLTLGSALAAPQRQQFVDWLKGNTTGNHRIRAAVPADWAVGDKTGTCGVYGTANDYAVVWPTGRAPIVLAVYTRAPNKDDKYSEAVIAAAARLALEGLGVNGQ
The experiment in a line: Inhibition of Enterobacter cloacae ECL1058 KPC-3 assessed as biapenem MIC at 4 ug/ml by broth microdilution method.

Data set [10] has as its system Klebsiella pneumoniae. The experiment in a line: Inhibition of Klebsiella pneumoniae KP1088 SHV-11 assessed as meropenem MIC at 4 ug/ml by broth microdilution method. Put shortly: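 CLSI broth microdilution (M07-A9, 2012) against the clinical K. pneumoniae isolate. Carbapenem MICs were read alone and with 9f held at a fixed 4 μg/mL.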
Data set [11] relates to Klebsiella pneumoniae. The data set is described as follows: Inhibition of Klebsiella pneumoniae KP1008 KPC-2 assessed as ertapenem MIC at 4 ug/ml by broth microdilution method. Put shortly:
as §2

In data set [12] the target is Carbapenem-hydrolyzing beta-lactamase KPC (Klebsiella oxytoca) (UniProt Q848S6). The data set is described as follows: Inhibition of Klebsiella oxytoca KX1017 KPC-2 assessed as imipenem MIC at 4 ug/ml by broth microdilution method.
In data set [13] the target is Chymase (Homo sapiens, UniProt P23946). The experiment in a line: Inhibition of chymase (unknown origin) using Suc-AAPF-AMC as substrate preincubated for 10 mins followed by substrate addition measured for 30 mins by spectrophotometric analysis. An outline of the steps: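 Commercial chymase in 100 mM Tris, pH 8.0, 2 M NaCl, 0.01% Triton X-100. Mixed with inhibitor at various concentrations for 10 min at 37 °C before Suc-AAPF-AMC (listed at 40 μM), then fluorescence followed for 30 min. Rates were taken relative to a no-treatment control; IC50 is the concentration giving 50% inhibition.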

Data set [14] concerns Klebsiella pneumoniae. The data set is described as follows: Inhibition of Klebsiella pneumoniae KP1010 SHV-12 assessed as cefepime MIC at 4 ug/ml by broth microdilution method. An outline of the steps:
as §1

Data set [15] deals with Klebsiella pneumoniae. The data set is described as follows: Inhibition of Klebsiella pneumoniae KP1004 KPC-2 assessed as meropenem MIC at 4 ug/ml by broth microdilution method. An outline of the steps:
as §2

Data set [16] in a line: Inhibition of Escherichia coli recombinant CTX-M-15 assessed as substrate nitrocefin degradation preincubated for 10 mins followed by substrate addition measured every 10 secs for 10 mins by spectrophotometric analysis. An outline of the steps: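 β-Lactamases purified from overexpressing recombinant E. coli. Enzyme preincubated with inhibitor at varying concentrations for 10 min at room temperature in 50 mM Na phosphate pH 7.0, 0.1 mg/mL BSA. Then 50 μM nitrocefin (final) added and cleavage read at 490 nm every 10 s for 10 min. Ki derived by the Waley method.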

A short description of data set [17]: Clearance in rat at 100 mg/kg, iv administered as 0.5 hrs infusion by HPLC-MS method. The data set is classed as ADME, organism-based. Conditions: in vivo.
Data set [18] addresses Beta lactamase TEM-1 (Klebsiella pneumoniae) (UniProt Q7B899). The experiment in a line: Inhibition of Klebsiella pneumoniae KP1087 TEM-1 assessed as ertapenem MIC at 4 ug/ml by broth microdilution method. An outline of the steps: as §2
The subject of data set [19] is Klebsiella pneumoniae. The data set is described as follows: Inhibition of Klebsiella pneumoniae KP1004 KPC-2 assessed as imipenem MIC at 4 ug/ml by broth microdilution method. Put shortly: as §2
For data set [20], the target named is Beta lactamase TEM-1 (Klebsiella pneumoniae) (UniProt Q7B899). The data set is described as follows: Inhibition of Klebsiella pneumoniae KP1084 TEM-1 assessed as ertapenem MIC at 4 ug/ml by broth microdilution method. An outline of the steps: as §2
Data set [21] concerns Klebsiella pneumoniae. The data set is described as follows: Inhibition of Klebsiella pneumoniae KP1087 SHV-11 assessed as imipenem MIC at 4 ug/ml by broth microdilution method. An outline of the steps:
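CLSI broth microdilution (M07-A9) against clinical K. pneumoniae strain KP1087 (KPC-2, CTX-M-15, SHV-11, TEM-1); carbapenem MIC (μg/mL) read with the inhibitor held at a fixed 4 μg/mL, alongside carbapenem alone.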

The test system of data set [22] is Klebsiella pneumoniae. The data set is described as follows: Inhibition of Klebsiella pneumoniae KP1084 SHV-11 assessed as meropenem MIC at 4 ug/ml by broth microdilution method. An outline of the steps:
as §2

The target of data set [23] is Lysosomal protective protein (Homo sapiens, UniProt P10619). The experiment in a line: Inhibition of cathepsin A (unknown origin) using MCA-RPPGFSAFK-Dnp as substrate preincubated for 10 mins followed by substrate addition measured for 30 mins by […] analysis.
Data set [24] concerns Klebsiella pneumoniae. The data set is described as follows: Inhibition of Klebsiella pneumoniae KP1009 CTX-M-15 assessed as cefepime MIC at 4 ug/ml by broth microdilution method.

Chain of Beta lactamase TEM-1 (Klebsiella pneumoniae) (Q7B899 as listed by the source): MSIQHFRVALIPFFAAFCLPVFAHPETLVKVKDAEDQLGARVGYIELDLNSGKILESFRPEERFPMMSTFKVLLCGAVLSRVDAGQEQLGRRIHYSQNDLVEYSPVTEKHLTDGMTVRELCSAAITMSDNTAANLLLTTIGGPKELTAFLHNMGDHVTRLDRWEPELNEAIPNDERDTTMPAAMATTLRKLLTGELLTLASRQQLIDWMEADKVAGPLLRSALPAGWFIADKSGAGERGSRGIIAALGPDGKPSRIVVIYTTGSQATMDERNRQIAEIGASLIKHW
Chain of Carbapenem-hydrolyzing beta-lactamase KPC (Klebsiella oxytoca) (Q848S6 whole entry): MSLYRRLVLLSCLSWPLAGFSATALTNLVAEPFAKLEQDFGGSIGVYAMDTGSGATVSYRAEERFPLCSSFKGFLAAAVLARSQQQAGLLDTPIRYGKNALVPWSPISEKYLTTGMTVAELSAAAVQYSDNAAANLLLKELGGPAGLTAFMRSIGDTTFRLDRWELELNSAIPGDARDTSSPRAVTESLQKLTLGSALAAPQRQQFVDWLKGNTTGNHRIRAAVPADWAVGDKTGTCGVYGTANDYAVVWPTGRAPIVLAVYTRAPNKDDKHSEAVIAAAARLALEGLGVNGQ
Chain of Beta-lactamase TEM (Enterobacter cloacae) (Q6W9J1 as listed by the source): as the sequence (Q7B899 as listed by the source) above
Chain of Lysosomal protective protein (P10619 29-326 limits assumed): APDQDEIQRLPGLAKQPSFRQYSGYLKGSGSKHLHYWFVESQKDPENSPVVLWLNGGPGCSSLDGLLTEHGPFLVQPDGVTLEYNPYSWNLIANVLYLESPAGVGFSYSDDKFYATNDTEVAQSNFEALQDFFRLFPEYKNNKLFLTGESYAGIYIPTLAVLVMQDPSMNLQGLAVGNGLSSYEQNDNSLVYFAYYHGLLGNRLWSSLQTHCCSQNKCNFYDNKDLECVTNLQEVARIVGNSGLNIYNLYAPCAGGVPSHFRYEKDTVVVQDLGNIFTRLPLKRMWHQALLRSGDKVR
Chain of Lysosomal protective protein (P10619 327-480 limits assumed): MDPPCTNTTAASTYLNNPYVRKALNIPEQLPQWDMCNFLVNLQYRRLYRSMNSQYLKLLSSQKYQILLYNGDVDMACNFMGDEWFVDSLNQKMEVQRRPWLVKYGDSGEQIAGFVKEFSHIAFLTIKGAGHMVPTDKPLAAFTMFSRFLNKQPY
Chain of Neutrophil elastase (P08246 whole entry): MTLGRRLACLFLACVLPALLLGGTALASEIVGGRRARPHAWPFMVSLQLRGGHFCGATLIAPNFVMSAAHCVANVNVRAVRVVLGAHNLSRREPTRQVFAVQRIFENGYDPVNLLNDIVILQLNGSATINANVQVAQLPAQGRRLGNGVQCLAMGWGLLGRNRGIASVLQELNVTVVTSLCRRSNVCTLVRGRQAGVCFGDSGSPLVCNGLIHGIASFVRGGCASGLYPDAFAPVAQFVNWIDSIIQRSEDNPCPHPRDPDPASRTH
Chain of Chymase (P23946 whole entry): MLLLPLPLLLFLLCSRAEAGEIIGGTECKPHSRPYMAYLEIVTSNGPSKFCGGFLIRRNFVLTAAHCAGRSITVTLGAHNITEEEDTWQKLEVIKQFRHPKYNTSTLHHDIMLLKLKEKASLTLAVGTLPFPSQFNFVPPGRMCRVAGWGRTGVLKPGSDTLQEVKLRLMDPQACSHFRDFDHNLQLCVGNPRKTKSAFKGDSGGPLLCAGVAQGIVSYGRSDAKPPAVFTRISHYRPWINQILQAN

As usually defined, the pIC50 is the negative decadic logarithm of the IC50, by convention in mol/L. The low end stands for a high IC50, the high end for a low IC50. Usually Vd stands for the apparent volume that relates the amount in the body to the concentration in plasma or blood. Lower therefore signals confinement near the circulation. The pKi is the Ki on a negative log10 scale, so that one unit is a factor of ten. By clearance is commonly meant a measure of how efficiently the substance is removed, as volume per time. Lower therefore signals a low capacity for elimination. For the compound `O=C(O)C[C@@H]1CC[C@H](NC(=O)Cc2cccs2)B(O)O1` [VABORBACTAM], the MIC was 4 µg/mL in [1]; under 0.06 µg/mL in data set [3]; 0.25 µg/mL in [4]; 0.13 µg/mL in data set [5]; 1 µg/mL in [6]; at most 0.06 µg/mL in data set [7]. Besides, the MIC in data set [9] was under 0.06 µg/mL; in data set [10] it was at most 0.06 µg/mL; in data set [11] it was at most 0.06 µg/mL; in [12], 0.13 µg/mL; in data set [14], 0.25 µg/mL; in [15], at most 0.06 µg/mL. Moreover, the MIC was 2 µg/mL in data set [18]; at most 0.06 µg/mL in data set [19]; 4 µg/mL in data set [20]; 0.25 µg/mL in data set [21]; 0.5 µg/mL in data set [22]; 2 µg/mL in data set [24]. Also, the figures for the pIC50 in [2], in [13] and in data set [23] were under 3.00, under 3.00 and 3.00, respectively. The Vd in [8] was 0.97 L/kg. For the same compound, in [16], the pKi is 7.36. Moreover, the clearance in data set [17] was 26.7 mL/min/kg.
